ChEMBL document CHEMBL1138652, “Chlorothiophenecarboxamides as P1 surrogates of inhibitors of blood coagulation factor Xa” (Bioorg Med Chem Lett, 2004)
In brackets after ≈: the same amount, converted by molar mass.

How the values were obtained:
Coagulation factor X = Coagulation factor X (Homo sapiens, UniProt P00742); assay: Inhibitory concentration against human serine protease factor Xa
Method in brief: (§1)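 Human factor Xa, thrombin and trypsin were each monitored in vitro with a protease-specific chromogenic substrate. Inhibition was calculated from the ratio of optical density in drug-containing versus vehicle-containing assays.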

Trypsin = Trypsin (Homo sapiens, UniProt P07477+P07478+P35030); assay: Inhibitory concentration against human trypsin activity; assay type: protein assay; method in brief: as §1
Prothrombin = Prothrombin (Homo sapiens, UniProt P00734); assay: Inhibitory concentration against human thrombin activity; method in brief: as §1
[1] = Maximum absorbable dose of compound after administration at dose of 10 mg/kg was determined; assay type: ADME, organism-based; parameters: dose 10 mg/kg; settings: human
[2] = Solubility was determined; assay type: ADME; settings: human
Method in brief: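 Shake-flask solubility was measured in phosphate buffer at pH 7 and 37 °C.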

Sequence of Coagulation factor X (P00742 41-179 limits assumed): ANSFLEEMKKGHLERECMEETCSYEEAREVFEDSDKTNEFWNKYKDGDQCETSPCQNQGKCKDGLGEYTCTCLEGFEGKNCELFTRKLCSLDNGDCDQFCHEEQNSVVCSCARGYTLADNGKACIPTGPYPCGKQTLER
Sequence of Coagulation factor X (P00742 235-488 limits assumed): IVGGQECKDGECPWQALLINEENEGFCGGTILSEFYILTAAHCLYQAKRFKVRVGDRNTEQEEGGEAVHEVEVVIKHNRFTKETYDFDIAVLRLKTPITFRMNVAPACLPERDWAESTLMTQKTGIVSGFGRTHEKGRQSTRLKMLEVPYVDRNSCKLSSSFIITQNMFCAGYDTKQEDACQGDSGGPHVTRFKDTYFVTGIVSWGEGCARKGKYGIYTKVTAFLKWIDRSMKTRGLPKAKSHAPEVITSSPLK

Structure (SMILES)	IC50 (Coagulation factor X) [nM]	IC50 (Trypsin) [nM]	IC50 (Prothrombin) [nM]	MAD [1] [mg/kg]	solubility [2] [µg/mL]
COC[C@@H](NC(=O)c1ccc(Cl)s1)C(=O)Nc1ccc(N2CCOCC2=O)c(Cl)c1	13	> 10000	> 10000	–	–
CC[C@@H](NC(=O)c1ccc(Cl)s1)C(=O)Nc1ccc(N2CCOCC2=O)c(C)c1	11	> 10000	> 10000	6.5	41 (≈ 94.1 µM)
COC[C@@H](NC(=O)c1ccc(Cl)s1)C(=O)Nc1ccc(N2CCOCC2=O)c(F)c1	22	> 10000	> 10000	–	–
COCCOC[C@@H](NC(=O)c1ccc(Cl)s1)C(=O)Nc1ccc(N2CCOCC2=O)c(C)c1	11	–	–	22	1050 (≈ 2130 µM)
CCOC[C@@H](NC(=O)c1ccc(Cl)s1)C(=O)Nc1ccc(N2CCOCC2=O)c(C)c1	10	> 10000	> 10000	–	–
COC[C@@H](NC(=O)c1ccc(Cl)s1)C(=O)Nc1ccc(N2CCOCC2=O)c(C(F)(F)F)c1	14	–	–	–	–
CCC[C@@H](NC(=O)c1ccc(Cl)s1)C(=O)Nc1ccc(N2CCOCC2=O)c(C)c1	9.5	> 10000	> 10000	–	–

Next, values leading:

IC50 (Coagulation factor X) [nM]	IC50 (Trypsin) [nM]	IC50 (Prothrombin) [nM]	MAD [1] [mg/kg]	solubility [2] [µg/mL]	Structure (SMILES)
20	> 10000	> 10000	–	–	CC[C@@H](NC(=O)c1ccc(Cl)s1)C(=O)Nc1ccc(N2CCOCC2=O)cc1
–	> 10000	> 10000	–	–	CCC[C@@H](NC(=O)Nc1ccc(Cl)cc1)C(=O)Nc1ccc(N2CCOCC2=O)cc1
66	> 10000	> 10000	–	–	CC(C)[C@@H](NC(=O)c1ccc(Cl)s1)C(=O)Nc1ccc(N2CCOCC2=O)cc1
29	> 10000	> 10000	11	520 (≈ 1190 µM)	Cc1cc(NC(=O)[C@@H](CO)NC(=O)c2ccc(Cl)s2)ccc1N1CCOCC1=O
15	> 10000	> 10000	–	–	CC(C)C[C@@H](NC(=O)c1ccc(Cl)s1)C(=O)Nc1ccc(N2CCOCC2=O)cc1
700	> 10000	> 10000	–	–	O=C(CNC(=O)c1ccc(Cl)s1)Nc1ccc(N2CCOCC2=O)cc1
